For experiment [1], the species on record is Cavia porcellus. Nature of the experiment: Effect on the contractile force of spontaneously beating atria from Reserpine-treated guinea pigs as percentage variation from the control at concentration of 10E-5 M. The experiment is classed as functional. A digest of the protocol: (§1)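 Atria from reserpine-treated guinea pigs (reserpine 2 mg/kg ip, 48 and 24 h before death; only tyramine-unresponsive preparations used). Bath solution at 29 °C, gassed 95% O2/5% CO2, pH 7.5, resting tension […]. After 90 min equilibration, compound added cumulatively, 5 min per concentration. Isometric developed-tension amplitude or beating rate given as % variation from untreated control. Mean ± SEM, 6-10 assays.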

Experiment [2] is filed under the species Cavia porcellus. In words: Effect on the contractile force of spontaneously beating atria from Reserpine-treated guinea pigs as percentage variation from the control at concentration of 10E-6 M. The experiment is classed as functional. The gist of the method:
as §1

The species entered for experiment [3] is Cavia porcellus. In words: Effect on the contractile force of spontaneously beating atria from Reserpine-treated guinea pigs as percentage variation from the control at concentration of 3 x 10E-4 M. Format: functional. The gist of the method:
as §1

Experiment [4] is filed under the species Cavia porcellus. In words: Effect on the contractile force of spontaneously beating atria from Reserpine-treated guinea pigs as percentage variation from the control at concentration of 3 x 10E-5 M. Format: functional. The gist of the method:
as §1

For experiment [5], the species on record is Cavia porcellus. Nature of the experiment: Effect on the contractile force of spontaneously beating atria from Reserpine-treated guinea pigs as percentage variation from the control at concentration of 3 x 10E-6 M. Format: functional. The gist of the method: as §1
For experiment [6], the species on record is Cavia porcellus. In words: Compound was evaluated for its effect on the frequency rate of spontaneously beating atria from Reserpine-treated guinea pigs as percentage variation from the control at different concentration of 10E-3 M. Format: functional. A digest of the protocol:
as §1

For experiment [7], the species on record is Cavia porcellus. Nature of the experiment: Compound was evaluated for its effect on the frequency rate of spontaneously beating atria from Reserpine-treated guinea pigs as percentage variation from the control at different concentration of 10E-4 M. Format: functional. The gist of the method: as §1
For experiment [8], the species on record is Cavia porcellus. Nature of the experiment: Compound was evaluated for its effect on the frequency rate of spontaneously beating atria from Reserpine-treated guinea pigs as percentage variation from the control at different concentration of 10E-5 M. The experiment is classed as functional. The gist of the method:
as §1

Experiment [9] is filed under the species Cavia porcellus. In words: Compound was evaluated for its effect on the frequency rate of spontaneously beating atria from Reserpine-treated guinea pigs as percentage variation from the control at different concentration of 10E-6 M. The experiment is classed as functional. A digest of the protocol: as §1
Experiment [10] is filed under the species Cavia porcellus. In words: Compound was evaluated for its effect on the frequency rate of spontaneously beating atria from Reserpine-treated guinea pigs as percentage variation from the control at different concentration of 3 x 10E-4 M. Format: functional. The gist of the method: as §1
For experiment [11], the species on record is Cavia porcellus. In words: Compound was evaluated for its effect on the frequency rate of spontaneously beating atria from Reserpine-treated guinea pigs as percentage variation from the control at different concentration of 3 x 10E-5 M. The experiment is classed as functional. A digest of the protocol:
as §1

The species entered for experiment [12] is Cavia porcellus. Nature of the experiment: Compound was evaluated for its effect on the frequency rate of spontaneously beating atria from Reserpine-treated guinea pigs as percentage variation from the control at different concentration of 3 x10E-6 M. Format: functional. The gist of the method: as §1
The species entered for experiment [13] is Cavia porcellus. Nature of the experiment: Effect on the contractile force of spontaneously beating atria from Reserpine-treated guinea pigs as percentage variation from the control at concentration of 10E-3 M. Format: functional. A digest of the protocol:
as §1

Experiment [14] is filed under the species Cavia porcellus. In words: Effect on the contractile force of spontaneously beating atria from Reserpine treated guinea pigs as percentage variation from the control at concentration of 10E-4 M. The experiment is classed as functional. A digest of the protocol: as §1
For experiment [15], the species on record is Cavia porcellus. Nature of the experiment: Effect on the frequency rate of spontaneously beating atria from Reserpine-treated guinea pigs as percentage variation from the control at concentration of 10E-3 M. The experiment is classed as functional. A digest of the protocol: as §1
For experiment [16], the species on record is Cavia porcellus. In words: Effect on the frequency rate of spontaneously beating atria from Reserpine-treated guinea pigs as percentage variation from the control at concentration of 10E-4 M. The experiment is classed as functional. The gist of the method:
as §1

Experiment [17] is filed under the species Cavia porcellus. In words: Effect on the frequency rate of spontaneously beating atria from Reserpine-treated guinea pigs as percentage variation from the control at concentration of 10E-5 M. The experiment is classed as functional. A digest of the protocol: as §1
Experiment [18] is filed under the species Cavia porcellus. Nature of the experiment: Effect on the frequency rate of spontaneously beating atria from Reserpine-treated guinea pigs as percentage variation from the control at concentration of 10E-6 M. The experiment is classed as functional. A digest of the protocol: as §1
For experiment [19], the species on record is Cavia porcellus. In words: Inotropic effect in electrically driven left atrium from reserpine-treated guinea pigs at concentration of 10E-3 M. Format: functional, Cardiac atrium. A digest of the protocol:
(§2)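 Electrically driven left atrium from reserpine-treated guinea pigs (tyramine-unresponsive), 29 °C, pH 7.5, resting tension […], 90 min equilibration. Compound dissolved in DMSO and added cumulatively, 5 min per step. Where used, adenosine deaminase was preincubated 20 min, and basal force was taken after ADA addition. Developed tension given as % change over control. Mean ± SEM of six assays.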

For experiment [20], the species on record is Cavia porcellus. Nature of the experiment: Inotropic effect in electrically driven left atrium from reserpine-treated guinea pigs at concentration of 10E-4 M. Format: functional, Cardiac atrium. The gist of the method: as §2
The species entered for experiment [21] is Cavia porcellus. Nature of the experiment: Inotropic effect in electrically driven left atrium from reserpine-treated guinea pigs at concentration of 10E-5 M. Format: functional, Cardiac atrium. The gist of the method:
as §2

The species entered for experiment [22] is Cavia porcellus. In words: Inotropic effect in electrically driven left atrium from reserpine-treated guinea pigs at concentration of 10E-6 M. The experiment is classed as functional, Cardiac atrium. The gist of the method:
as §2

The species entered for experiment [23] is Cavia porcellus. In words: Inotropic effect in electrically driven left atrium from reserpine-treated guinea pigs at concentration of 3 x 10E-4 M. Format: functional, Cardiac atrium. A digest of the protocol:
as §2

The species named for experiment [24] is Cavia porcellus. In words: Inotropic effect in electrically driven left atrium from reserpine-treated guinea pigs at concentration of 3 x 10E-5 M. The experiment is classed as functional, Cardiac atrium. The gist of the method:
as §2

The species named for experiment [25] is Cavia porcellus. In words: Inotropic effect in electrically driven left atrium from reserpine-treated guinea pigs at concentration of 3 x 10E-6 M. Format: functional, Cardiac atrium. A digest of the protocol:
as §2

The species entered for experiment [26] is Cavia porcellus. In words: Compound was evaluated for its effect on the frequency rate of spontaneously beating atria from Reserpine-treated guinea pigs as percentage variation from the control at concentration of 3 x 10E-4 M. The experiment is classed as functional. A digest of the protocol:
as §1

For experiment [27], the species on record is Cavia porcellus. Nature of the experiment: Compound was evaluated for its effect on the frequency rate of spontaneously beating atria from Reserpine-treated guinea pigs as percentage variation from the control at concentration of 3 x 10E-5 M. Format: functional. A digest of the protocol:
as §1

Experiment [28] is filed under the species Cavia porcellus. In words: Compound was evaluated for its effect on the frequency rate of spontaneously beating atria from Reserpine-treated guinea pigs as percentage variation from the control at concentration of 3 x 10E-6 M. Format: functional. A digest of the protocol:
as §1

For experiment [29], the species on record is Cavia porcellus. Nature of the experiment: Compound was evaluated for its effect on the frequency rate of spontaneously beating atria from Reserpine-treated guinea pigs as percentage variation from the control at concentration of 10e-6 M. The experiment is classed as functional. A digest of the protocol: as §1
The species entered for experiment [30] is Cavia porcellus. In words: Compound was evaluated for its effect on the contractile force of spontaneously beating atria from Reserpine-treated guinea pigs as percentage variation from the control at concentration 10E-3 M. The experiment is classed as functional. A digest of the protocol:
as §1

`CN(C)c1ncccn1`: the Variation amounted to 9.17% in the experiment filed under Cavia porcellus [1]; 0% in the experiment listed under Cavia porcellus [2]; 37.73% in the experiment filed under Cavia porcellus [3]; 11.63% in the experiment listed under Cavia porcellus [4]; 4.92% in the experiment filed under Cavia porcellus [5]; 25.17% in the experiment listed under Cavia porcellus [6]. Besides, the Variation in the experiment filed under Cavia porcellus [7] was 9.72%; in the experiment filed under Cavia porcellus [8], 1.33%; in the experiment filed under Cavia porcellus [9], 0%; in the experiment filed under Cavia porcellus [10], 17.44%; in the experiment listed under Cavia porcellus [11], 3.72%; in the experiment listed under Cavia porcellus [12], 0%. Besides, the figures for the Variation in the experiment listed under Cavia porcellus [13] and in the experiment filed under Cavia porcellus [14] were 41.66% and 15.08%, respectively.

As for `Cc1[nH]c(=O)c(C#N)cc1-c1ccncc1` [MILRINONE], the Variation in the experiment filed under Cavia porcellus [1] is given as 16.31%; in the experiment listed under Cavia porcellus [2], 0%; in the experiment filed under Cavia porcellus [3], 45.62%; in the experiment listed under Cavia porcellus [4] it was 30.32%; in the experiment listed under Cavia porcellus [5], 0%; in the experiment listed under Cavia porcellus [15] it was 37.2%. Also, the Variation came to 34.16% in the experiment filed under Cavia porcellus [16]; 15.22% in the experiment filed under Cavia porcellus [17]; 0% in the experiment filed under Cavia porcellus [18]; 42.89% in the experiment filed under Cavia porcellus [19]; 35.61% in the experiment filed under Cavia porcellus [20]; 13.25% in the experiment filed under Cavia porcellus [21]. The Variation in the experiment filed under Cavia porcellus [22] amounted to 0%; in the experiment listed under Cavia porcellus [23] it was 45.61%; in the experiment filed under Cavia porcellus [24] it was 22.81%; in the experiment filed under Cavia porcellus [25], 9.31%; in the experiment filed under Cavia porcellus [26], 42.85%; in the experiment listed under Cavia porcellus [27] it was 27.09%. Moreover, the results for the Variation in the experiment filed under Cavia porcellus [28], in the experiment listed under Cavia porcellus [13] and in the experiment filed under Cavia porcellus [14] were 0%, 31.09% and 37.77%, respectively.

In the case of `CCOC(=O)c1cnc(N(C)C)nc1C`, the Variation in the experiment listed under Cavia porcellus [1] is on record as 9.91%; in the experiment listed under Cavia porcellus [2], 2.79%; in the experiment filed under Cavia porcellus [3], -25.87%; in the experiment filed under Cavia porcellus [4], 15.88%; in the experiment listed under Cavia porcellus [5], 7.12%; in the experiment listed under Cavia porcellus [15] it was -17.85%. Further, the Variation in the experiment filed under Cavia porcellus [16] is reported as 7.14%; in the experiment listed under Cavia porcellus [17], 0%; in the experiment listed under Cavia porcellus [29] it was -3.57%; in the experiment listed under Cavia porcellus [26], 10.71%; in the experiment listed under Cavia porcellus [27], 3.57%; in the experiment listed under Cavia porcellus [28] it was 0%. Moreover, the Variation is given as -49.52% in the experiment filed under Cavia porcellus [30] and -21.41% in the experiment listed under Cavia porcellus [14].

The values are drawn from ChEMBL document CHEMBL1129639, “Synthesis and cardiotonic activity of novel pyrimidine derivatives: crystallographic and quantum chemical studies” (J Med Chem, 1996).
